Data set [1] relates to Rotavirus. Put plainly: Antiviral activity against Rotavirus SA11 in MA104 cells assessed as inhibition of viral replication after 24 hrs by immunofluorescent assay and Western blotting analysis. The data set is classed as functional. The settings on record: SA11, MA104, 24 h, read-out: ED50 (the source's name). An outline of the steps: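 Confluent MA104 monolayers infected 1 hr, PBS-washed, then given MEM with compound or DMSO (0.1%) plus trypsin 1 μg/ml. VP6 tracked by IFA (methanol fixation, anti-VP6 mAb, FITC secondary) or Western blot (β-actin control). ED50 derived from TCID50 titers at 24 hr post infection, MOI 0.05, by Litchfield–Wilcoxon.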

The nature of data set [2]: Cytotoxicity against monkey MA104 cells after 24 hrs. The data set is classed as cell-based, Macaca mulatta. To be noted: rhesus monkey, read-out: TD50. The essentials: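 Confluent MA104 cells exposed to a range of compound concentrations for 24 hrs; cytotoxicity read with a non-radioactive cytotoxicity (CytoTox 96) kit; TD50 derived by the Litchfield–Wilcoxon method.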

A short description of data set [3]: Therapeutic index, ratio of TD50 for monkey MA104 cells to ED50 for Rotavirus SA11. In kind it is cell-based. The settings on record: read-out: Ratio TD50/ED50. An outline of the steps: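 TD50: confluent MA104 cells exposed to graded compound concentrations for 24 hrs, cytotoxicity read with CytoTox 96 non-radioactive kit, Litchfield–Wilcoxon fit. ED50: SA11-infected MA104 (MOI 0.05) treated with compound plus trypsin 1 μg/ml, TCID50 titers at 24 hr, Litchfield–Wilcoxon. Index is TD50 divided by ED50.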

Data set [4] deals with Rotavirus. Kind of data set: Virucidal activity against Rotavirus SA11 in MA104 cells assessed as reduction in viral titer at 100 uM pretreated for 2 hrs prior infection measured after 12 hrs postinfection by immunofluorescent assay. The data set is classed as functional, organism-based.
In data set [5] the test system is Rotavirus. Kind of data set: Virucidal activity against Rotavirus SA11 in MA104 cells assessed as reduction in viral titer at 100 uM pretreated for 2 hrs prior infection measured after 12 hrs postinfection by Western blotting analysis. The data set is classed as functional, organism-based.
The next data set has as its system MA104. Kind of data set: Inhibition of lipogenesis in monkey MA104 cells infected with Rotavirus SA11 assessed as inhibition of increase in lipid droplets at 1 uM after 10 hrs by NBD-cholesterol based fluorescence analysis. The data set is classed as functional, cell-based. The settings on record: Macaca mulatta. The essentials:
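Confluent MA104 cells, mock- or SA11-infected at MOI 10, incubated with compound or 0.1% DMSO in medium with NBD-cholesterol 1 μg/ml and trypsin 1 μg/ml. Fixed at 10 hr post infection in 4% formaldehyde for 10 min, PBS-washed twice; lipid-droplet fluorescence viewed by fluorescence microscopy.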

A further data set deals with Huh-7. Put plainly: Inhibition of lipogenesis in human HuH7 cells assessed as inhibition of increase in lipid droplets at 1 uM after 72 hrs by NBD-cholesterol based fluorescence analysis. In kind it is functional, cell-based. The essentials:
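Confluent uninfected Huh-7 cells, in which lipid droplets form spontaneously, treated with compound or 0.1% DMSO for 72 hrs. Medium then replaced with NBD-cholesterol (1 μg/ml) for a further 12 hrs. Cells fixed in 4% formaldehyde for 10 min, PBS-washed, and lipid-droplet fluorescence examined by fluorescence microscopy.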

Data set [6] deals with Rotavirus. Kind of data set: Antiviral activity against Rotavirus Wa in MA104 cells assessed as inhibition of viral replication after 24 hrs by immunofluorescent assay and Western blotting analysis. The data set is classed as functional, organism-based. On the technique in general: In western blotting, separated proteins are transferred to a membrane and probed.

Active and inactive are the calls of the source. The calls are words filed in the database; no cut-off is given here.

As for `CCCCCCCCCCCCCCCCNc1ccc(C(=O)O)cc1` [CETABEN], the EC50 in the data set on Rotavirus [1] stood at 11.3 µM. Moreover, the CC50 at 24 h in data set [2] worked out at 75.5 µM.

As for `C/C=C/C/C=C/CCC(=O)[C@H]1O[C@H]1C(N)=O` [CERULENIN], the EC50 with Rotavirus [1] is 28.5 µM. In data set [2], the CC50 at 24 h came to 56.7 µM.

For the compound `CCC/C=C/C/C=C/C=C/C=N/NN=O` [TRIACSIN C], the EC50 in the data set on Rotavirus [1] was 0.2 µM. Besides, the CC50 at 24 h in data set [2] came to 49.6 µM. Also, the selectivity ratio in data set [3] was 248. Besides, the inhibition entry with Rotavirus [4] and in the data set with Rotavirus [5] was “inactive” throughout. Moreover, the inhibition entry in the data set with MA104 is “Active”. Also, in the data set with Huh-7, the inhibition entry is “Dose-dependent effect”.

As to `CCC/C=C/C/C=C/C=C/C=N/NS(=O)(=O)C(C)C`, the EC50 in the data set on Rotavirus [1] was determined as 9.8 µM. Besides, in the data set on Rotavirus [6], the inhibition entry is “Active”. In data set [2], the CC50 at 24 h came to 90.2 µM.

For `CCCCCCCCCCC(C)(C)C(=O)Nc1c(OC)cc(OC)cc1OC` [CL-976], in the data set with Rotavirus [1], the EC50 stood at 4.3 µM. Besides, the CC50 at 24 h in data set [2] came out at 8.5 µM.

With `CCC/C=C/C/C=C/C=C/CNc1ccc(C(=O)O)cc1`, the EC50 in the data set with Rotavirus [1] turned out to be 0.1 µM. Also, the inhibition entry in the data set with Rotavirus [6] and with MA104 was “Active” throughout. Besides, the CC50 at 24 h in data set [2] stood at 28.5 µM. The selectivity ratio in data set [3] worked out at 285. In addition, the inhibition entry with Rotavirus [4] and in the data set on Rotavirus [5] was “inactive” each time. Also, the inhibition result with Huh-7 was “Dose-dependent effect”.

Consider `CCC/C=C/C/C=C/C=C/C=N/NS(=O)(=O)CCl`, for which, in the data set with Rotavirus [1], the EC50 came to 8.7 µM. Also, the inhibition result with Rotavirus [6] is “Active”. Besides, the CC50 at 24 h in data set [2] was 74 µM.

On to `CCC/C=C/C/C=C/C=C/C=N/NS(=O)(=O)CCCCl`, for which the EC50 in the data set with Rotavirus [1] is 11.5 µM. In the data set on Rotavirus [6], the inhibition result is “Active”. In addition, the CC50 at 24 h in data set [2] amounted to 86.3 µM.

As to `CCC/C=C/C/C=C/C=C/C=N/N1CCCS1(=O)=O`, the EC50 with Rotavirus [1] was 2.2 µM. The inhibition entry in the data set with Rotavirus [6] and in the data set on MA104 was “Active” each time. Besides, the CC50 at 24 h in data set [2] worked out at 86.4 µM. For the same compound, in the data set on Huh-7, the inhibition result was “Dose-dependent effect”.

With `C=C(C)[C@@H]1CC[C@]2(C(=O)O)CC[C@]3(C)[C@H](CC[C@@H]4[C@@]5(C)CC[C@H](O)C(C)(C)[C@@H]5CC[C@]43C)[C@@H]12` [BETULINIC ACID], the EC50 in the data set on Rotavirus [1] worked out at 22.5 µM. Moreover, the CC50 at 24 h in data set [2] came out at 27.8 µM.

Turning to `Cc1c(C)c2c(c(C)c1O)CCC(C)(COc1ccc(CC3SC(=O)NC3=O)cc1)O2` (stereo unspecified) [TROGLITAZONE], in the data set on Rotavirus [1], the EC50 was 5.8 µM. Also, the CC50 at 24 h in data set [2] turned out to be 18.5 µM.

As to `C=C1C(=O)O[C@H](CCCCCCCC)[C@H]1C(=O)O`, in the data set on Rotavirus [1], the EC50 was 21.2 µM. For the same compound, in data set [2], the CC50 at 24 h came out at 28.5 µM.

As to `CCC/C=C/C/C=C/C=C/C=C/C#N`, in the data set on Rotavirus [1], the EC50 amounted to 21.3 µM. The inhibition entry in the data set with Rotavirus [6] is “Active”. Besides, the CC50 at 24 h in data set [2] was 78.8 µM.

On to `O=C(Nc1ccccc1)Nc1ccc(-c2ccc(C(=O)[C@@H]3CCC[C@H]3C(=O)O)cc2)cc1`, for which, in the data set with Rotavirus [1], the EC50 came out at 23.2 µM. Further, the CC50 at 24 h in data set [2] amounted to 85.4 µM.

Values taken from ChEMBL document CHEMBL1949627, “Novel triacsin C analogs as potential antivirals against rotavirus infections” (Eur J Med Chem, 2012).
